28 compounds from ChEMBL document CHEMBL1138718, “CVT-4325: a potent fatty acid oxidation inhibitor with favorable oral bioavailability” (Bioorg Med Chem Lett, 2004) can be followed below.

In general, AUC refers to concentration integrated over time. A word on the half-life: it is the time needed for the level to fall by half in the phase considered. The low end stands for rapid decline, the high end for slow decline. A word on the clearance: it is the volume of plasma or blood freed of the substance per unit of time. A high value points to efficient removal. As a reminder, the bioavailability is dose-corrected exposure relative to a reference, in per cent.

Data set [1] can be described thus: Plasma clearance in rats after 1 mg/kg intravenous dose. The conditions noted are these: rat; for clearance: plasma.
Data set [2] in a line: Oral bioavailability in rat (dose 2 mg/kg). The format is ADME, organism-based. The conditions noted are these: in vivo.
Data set [3] in a line: Area under curve for the compound was determined in rats after 2 mg/kg oral dose. The data set is classed as ADME, organism-based. More on the design: dose 2 mg/kg, route oral. To be noted: rat, in vivo.
Data set [4] in a line: Half life in rats after 1 mg/kg intravenous dose. To be noted: rat, in vivo.
Data set [5] is described as follows: Metabolic stability as percent of drug remaining after incubation with human liver S9 for 30 min was determined. The data set is classed as ADME, subcellular, Liver S9 fraction. The conditions noted are these: for remaining at 0.5 h: liver S9, read-out: Activity. The method, boiled down:
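Incubation with human liver S9 (2 mg/mL) plus NADPH for 30 min, read as percent parent remaining. A standard was run in every assay, and data were accepted only if the standard fell within ±5% of its historical mean.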

Data set [6] is described as follows: Half life in dog after 1 mg/kg intravenous dose. To be noted: in vivo.
The nature of data set [7]: Plasma clearance in dog after 1 mg/kg intravenous dose. To be noted: in vivo.
The nature of data set [8]: Area under curve for the compound was determined in dog after 4 mg/kg oral dose. The data set is classed as ADME, organism-based, Canis lupus familiaris. Details: dose 4 mg/kg, route oral. To be noted: in vivo.
A short description of data set [9]: Bioavailability in dog after 4 mg/kg oral dose. The conditions noted are these: in vivo. The format is ADME, organism-based, Canis lupus familiaris.
A short description of data set [10]: Bioavailability in dog after 5 mg/kg oral dose. The format is ADME, organism-based, Canis lupus familiaris. The conditions noted are these: in vivo.
A short description of data set [11]: Plasma clearance in dog after 1 mg/kg intravenous dose. The conditions noted are these: in vivo. This is another data set of the same source.
Data set [12] is described as follows: Half life in dog after 1 mg/kg intravenous dose. To be noted: in vivo. This is another data set of the same source.
Data set [13] in a line: Area under curve for the compound was determined in dog after 5 mg/kg oral dose. The format is ADME, organism-based, Canis lupus familiaris. Details: dose 5 mg/kg, route oral. The conditions noted are these: in vivo.

For the compound `Cc1nc2cc(OC[C@H](O)CN3CCN(CC(=O)Nc4c(C)cccc4C)CC3)ccc2s1`, in data set [1] (in vivo), the Plasma clearance came to 54.5 mL/min/kg. Also, the F in data set [2] stood at 19%. Further, the AUC in [3] was 30.5 ng·h/mL. Moreover, the half-life in data set [4] is 1.4 h.
For `Cc1nc2cc(OC[C@H](O)CN3CCN(Cc4noc(-c5ccc(Cl)cc5)n4)CC3)ccc2s1`, the remaining at 0.5 h in [5] was determined as 48%.
With `Cc1nc2cc(OC[C@H](O)CN3CCN(Cc4noc(-c5cccc(F)c5)n4)CC3)ccc2s1`, the remaining at 0.5 h in [5] was found to be 42%.
Regarding `Cc1nc2cc(OC[C@H](O)CN3CCN(Cc4noc(-c5ccc(C(C)(C)C)cc5)n4)CC3)ccc2s1`, in data set [5], the remaining at 0.5 h is 18%.
The same measure, in the same setting: in the case of `Cc1nc2cc(OC[C@H](O)CN3CCN(Cc4csc(-c5ccc(C(F)(F)F)cc5)n4)CC3)ccc2s1` it was 40%.
The same measure, in the same setting: in the case of `Cc1nc2cc(OC[C@H](O)CN3CCN(Cc4nnc(-c5ccc(C(C)(C)C)cc5)o4)CC3)ccc2s1` it was 25%.
Consider `Cc1nc2cc(OC[C@H](O)CN3CCN(Cc4nc(-c5ccc(Cl)c(Cl)c5)no4)CC3)ccc2s1`, for which the remaining at 0.5 h in data set [5] was 36%.
Consider `Cc1nc2cc(OC[C@H](O)CN3CCN(Cc4noc(-c5ccc(F)cc5)n4)CC3)ccc2s1`, for which the remaining at 0.5 h in data set [5] worked out at 50%.
On the same count and under the same terms, as for `COc1ccc(-c2nc(CN3CCN(C[C@@H](O)COc4ccc5sc(C)nc5c4)CC3)no2)cc1`, the figure is 39%; as for `Cc1nc2cc(OC[C@H](O)CN3CCN(Cc4nc(-c5ccc(C(F)(F)F)cc5)no4)CC3)ccc2s1`, 72%; as for `Cc1nc2cc(OC[C@H](O)CN3CCN(Cc4noc(-c5cccc(Cl)c5)n4)CC3)ccc2s1`, 38%.
On to `Cc1nc2cc(OC[C@H](O)CN3CCN(Cc4nc(-c5ccc(Cl)cc5Cl)no4)CC3)ccc2s1`, for which the remaining at 0.5 h in data set [5] turned out to be 29%.
On the same count and under the same terms, as for `Cc1cccc(-c2nc(CN3CCN(C[C@@H](O)COc4ccc5sc(C)nc5c4)CC3)no2)c1`, the figure is 31%; as for `Cc1nc2cc(OC[C@H](O)CN3CCN(Cc4nnc(-c5ccc(C(F)(F)F)cc5)o4)CC3)ccc2s1`, 49%.
On to `Cc1nc2cc(OC[C@H](O)CN3CCN(Cc4nc(-c5ccc(C(C)C)cc5)no4)CC3)ccc2s1`, for which the remaining at 0.5 h in data set [5] stood at 21%.
On the same count and under the same terms, as for `Cc1nc2cc(OC[C@H](O)CN3CCN(Cc4nnc(-c5ccc(Cl)cc5)o4)CC3)ccc2s1`, the figure is 34%.
For `Cc1nc2cc(OC[C@H](O)CN3CCN(Cc4noc(-c5ccc(C(C)C)cc5)n4)CC3)ccc2s1`, the remaining at 0.5 h in [5] was determined as 31%.
Still for that read-out and setting: as for `Cc1nc2cc(OC[C@H](O)CN3CCN(Cc4noc(-c5ccc(Cl)cc5Cl)n4)CC3)ccc2s1`, the figure is 33%; as for `Cc1nc2cc(OC[C@H](O)CN3CCN(Cc4noc(-c5ccc(C#N)cc5)n4)CC3)ccc2s1`, 56%.
`Cc1nc2cc(OC[C@H](O)CN3CCN(Cc4noc(-c5ccc(C(F)(F)F)cc5)n4)CC3)ccc2s1`: the half-life in [6] is 13.6 h; in data set [4] it was 3.2 h. For the same compound, the clearance in [1] was found to be 22.5 mL/min/kg. This compound yielded a bioavailability in [2] of 38%. In addition, the Plasma clearance in data set [7] turned out to be 12.2 mL/min/kg. The AUC in [3] (read-out: AUC) worked out at 282 ng·h/mL; in data set [8], 1776 ng·h/mL. Moreover, the remaining at 0.5 h in [5] is 74%. Also, the Bioavailabiility in data set [9] turned out to be 93%.
As to `Cc1nc2cc(OC[C@H](O)CN3CCN(Cc4nc(-c5ccc(Cl)cc5)no4)CC3)ccc2s1`, the remaining at 0.5 h in data set [5] came out at 66%.
On the same count and under the same terms, in the case of `Cc1nc2cc(OC[C@H](O)CN3CCN(Cc4coc(-c5ccc(C(F)(F)F)cc5)n4)CC3)ccc2s1` it was 43%.
As to `Cc1nc2cc(OC[C@H](O)CN3CCN(Cc4noc(-c5ccc(C(F)(F)F)cc5)n4)C[C@@H]3C)ccc2s1`, the clearance in data set [1] was 19.7 mL/min/kg. Moreover, the Bioavailabiility in data set [10] was found to be 30%. Moreover, the bioavailability in data set [2] was 29%. Further, the Plasma clearance in [11] is 4.6 mL/min/kg. The AUC in [3] (read-out: AUC) was determined as 253 ng·h/mL; in data set [13], 1093 ng·h/mL. The remaining at 0.5 h in data set [5] was determined as 43%. Further, the half-life in [12] was 65 h; in data set [4], 4 h.
`Cc1nc2cc(OC[C@H](O)CN3CCN(Cc4nc(-c5ccc(C(F)(F)F)cc5)sc4C)CC3)ccc2s1`: in data set [5], the remaining at 0.5 h was found to be 40%.
With `Cc1nc2cc(OC[C@H](O)CN3CCN(Cc4noc(-c5ccc(Cl)c(Cl)c5)n4)CC3)ccc2s1`, the remaining at 0.5 h in [5] stood at 30%.
In the case of `Cc1nc2cc(OC[C@H](O)CN3CCN(Cc4nc(-c5ccc(C(C)(C)C)cc5)no4)CC3)ccc2s1`, in [5], the remaining at 0.5 h came out at 39%.
Same read-out and setting: in the case of `Cc1nc2cc(OC[C@H](O)CN3CCN(Cc4noc(-c5ccc(Cl)cc5Cl)n4)C[C@@H]3C)ccc2s1` (stereo in doubt; 31) it was 17%.
On to `Cc1nc2cc(OC[C@H](O)CN3CCN(Cc4noc(-c5ccc(Cl)cc5Cl)n4)C[C@@H]3C)ccc2s1` (stereo in doubt; 32), for which the Activity in data set [5] (s9, 0.5 h, 0.5 h) is 30%.
